H69AR inhibit: growth inhibitors of human H69AR lung tumor cells; actives 6% (n = 85,000); AID 598; viability, % at 10 µM; H69AR lung tumor viability, ATP luminescence, 72 h; stronger effect = lower value;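 active means viability at or below 40%; inactive means viability above 40%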;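 further: multidrug resistant small cell line overexpressing MRP-1 efflux transporter; 100% = mean luminescence of untreated control wells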
Jurkat tox 60K: cytotoxic compounds reducing Jurkat cell viability. Jurkat E6.1 viability, ATP luminescence, 48 h. inhibition, % at 4 µM. actives 1.2% (n = 56,000). AID 463;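 active means inhibition above the mean inhibition of all tested compounds plus 3 SD, cut at about 28% in these data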
MT1-MMP txn act: activates MT1-MMP transcription | AID 750 | activation factor at 10 µM | actives 0.16% (n = 86,000) | HT1080 MT1-MMP promoter luciferase reporter, luminescence, overnight; stronger effect = higher value;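 active means activation factor of at least 2 for MT1-MMP transcription at 10 µM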
HUVEC prolif 384: inhibitors of human endothelial cell proliferation. HUVEC proliferation, CellTiter-Glo luminescence, 72 h; stronger effect = lower value. viability, % at 10 µM (by protocol). actives 1.1% (n = 86,000);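 active means viability at or below 30%; inactive means viability above 30%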;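 further: 100% = median luminescence of DMSO-only cell control wells on each plate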
Lung fibro prol: blocks proliferation of human lung fibroblasts. LL 47 human lung fibroblast viability, ATP luminescence; stronger effect = lower value. viability, % at 10 µM. actives 1.1% (n = 85,000). AID 719;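 active means viability at or below 50% in the single dose screen; inactive means viability above 50%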;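 further: compound exposure lasted 72 h before the ATP readout; 100% = median luminescence of untreated cell-only wells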
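Times – overnight cell rest, 72 h compound treatment at 37 °C · Test system – human lung fibroblast line LL 47, low passage · Amount – 1,150 cells in each well · Controls – cell-only wells, no compound · Doses – 0.1% DMSO in all compound wells · Measured by – CellTiter-Glo luminescence · Buffer or medium – IMEM plus 15% FBS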
PTK2B oligo ant: antagonists of human Pyk2 oligomerization; Q14289; Q293 cells, Pyk2 FERM NanoBiT luminescence; stronger effect = lower value; z-score (the deposit names both 25 µM and 10 µM); actives 0.83% (n = 99,000); AID 1347419;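 active means Z-score of -3 or lower, scaled per plate to the spread of control and sample wells; inactive means z-score above -3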;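 further: negative z-score means lost luminescence so less FERM oligomerization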
Target sequence (Q14289 whole entry, looked up): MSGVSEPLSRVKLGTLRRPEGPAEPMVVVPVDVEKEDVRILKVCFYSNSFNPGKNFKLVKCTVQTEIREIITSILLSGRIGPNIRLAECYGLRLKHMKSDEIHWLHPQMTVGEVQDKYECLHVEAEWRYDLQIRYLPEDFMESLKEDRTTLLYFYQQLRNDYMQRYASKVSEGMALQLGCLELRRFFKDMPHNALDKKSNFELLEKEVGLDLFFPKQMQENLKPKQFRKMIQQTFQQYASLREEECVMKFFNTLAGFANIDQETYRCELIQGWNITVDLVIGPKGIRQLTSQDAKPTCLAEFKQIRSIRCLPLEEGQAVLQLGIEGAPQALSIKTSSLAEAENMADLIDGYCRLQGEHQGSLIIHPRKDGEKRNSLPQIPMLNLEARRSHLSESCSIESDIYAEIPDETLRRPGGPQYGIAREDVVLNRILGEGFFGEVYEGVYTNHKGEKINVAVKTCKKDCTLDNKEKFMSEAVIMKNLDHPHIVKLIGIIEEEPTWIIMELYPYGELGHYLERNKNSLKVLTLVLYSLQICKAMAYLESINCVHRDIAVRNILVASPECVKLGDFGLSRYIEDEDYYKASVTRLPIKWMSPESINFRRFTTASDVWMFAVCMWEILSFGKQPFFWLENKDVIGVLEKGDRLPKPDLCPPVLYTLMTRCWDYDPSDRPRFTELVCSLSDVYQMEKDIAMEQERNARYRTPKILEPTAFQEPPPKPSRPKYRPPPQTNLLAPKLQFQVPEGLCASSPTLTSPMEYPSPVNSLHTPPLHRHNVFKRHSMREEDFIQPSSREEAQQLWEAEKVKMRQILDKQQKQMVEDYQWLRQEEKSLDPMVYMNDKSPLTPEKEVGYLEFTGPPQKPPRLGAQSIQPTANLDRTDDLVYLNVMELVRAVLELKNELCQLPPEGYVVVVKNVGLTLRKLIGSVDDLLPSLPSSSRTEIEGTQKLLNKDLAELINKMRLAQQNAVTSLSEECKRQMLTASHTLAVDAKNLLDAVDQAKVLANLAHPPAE
* marks the source's active call; other numbers are inactive results; . = not tested or not shown. Compounds with a hit are over-represented: about 5.9% of the library has one in this group of screens.

SMILES	H69AR inhibit	Jurkat tox 60K	MT1-MMP txn act	HUVEC prolif 384	Lung fibro prol	PTK2B oligo ant
CCCCC(c1nnnn1CS(=O)(=O)c1ccc(C)cc1)N1CCN(c2ccccc2)CC1 (centres undefined)	96.0	-0.7	1.2	87.2	92.5	-0.56
O=C(NC(NC(=O)c1ccccc1)c1cccc([N+](=O)[O-])c1)c1ccccc1	.	.	.	.	.	0.6
O=C(c1ccc(Cl)cc1)c1ccc(CN2C(=O)c3ccccc3C2=O)o1	91.5	.	1.1	96.4	102.9	0.34
CC1=C(C(=O)OCc2ccc3c(c2)OCO3)C(c2ccc(Cl)cc2)NC(=O)N1 (centres undefined)	28.6*	77.7*	1.2	26.7*	52.7	-3.23*
COC(=O)c1ccc(C)c(NS(=O)(=O)c2ccc3c(c2)OCCO3)c1	29.6*	91.6*	0.6	46.8	59.9	-1.23
c1ccc(-n2ncc3c(N4CCN(c5ccccn5)CC4)nc(N4CCOCC4)nc32)cc1	27.7*	-0.1	1	53.7	95.4	.
O=C(NCc1cccs1)C1CCN(c2ccc(S(=O)(=O)N3CCOCC3)cc2Cl)CC1	17.6*	91.1*	0.6	53.7	58.7	-0.09
Cc1ccc2nc(/C(C#N)=C\c3ccc(N4CCCCC4)c([N+](=O)[O-])c3)[nH]c2c1	17.5*	.	1.2	106.2	98.2	-2.29
Cc1ccc(CNC(=O)[C@H]2C[C@@H]2[C@H](NP(=O)(c2ccccc2)c2ccccc2)c2ccccc2)c(F)c1F	.	.	1.2	.	.	.
O=C(CN1C(=O)C2CC=C(Cl)CC2C1=O)NCc1ccccc1 (centres undefined)	102.4	3.6	1.1	94.9	106.2	-0.14
CCn1c(SCC(=O)N2CCCc3ccccc32)nnc1-c1ccoc1C	93.8	.	1.3	92.8	92.5	-0.54
O=S(=O)(CCOc1ccccc1)c1nc2ccccc2[nH]1	0.3*	5.5	1.4	78.4	85.4	0.47
Oc1c(C=Nc2cccc3cccnc23)sc2ccccc12	17.1*	.	0.9	4.2*	42.2*	.
COc1ccccc1N1CCN(C(=O)c2ccoc2C)CC1	94.6	2.4	1.1	91.5	96.0	0.29
Cc1cc(C)cc(Oc2ccc(C(F)(F)F)cc2C#N)c1	90.8	.	1	97.5	89.5	-0.38
COC(=O)c1ccccc1NC(=O)CSc1nnc(-c2ccc(OC)cc2)n1C	93.8	.	1	95.8	107.3	-0.08
COc1ccc(C2=CSC(/N=C/c3ccc(F)cc3)=NN2)cc1	87.0	.	1.1	104.7	95.1	0.38
COc1ccccc1N1CCN(c2nc(C)nc3c2oc2ccccc23)CC1	41.4	76.8*	0.5	43.4	53.4	-1.17
O=C(c1ccccc1)c1c[nH]c2cc3c(cc2c1=O)OCCO3	94.0	.	1.3	89.3	96.3	0
CCn1c(SCC(=O)N2CCOCC2)nc2sc3c(c2c1=O)CCCC3	38.9*	.	1	97.6	87.8	-0.13
Cc1ccccc1/C(N)=N/OC(=O)/C=C/c1ccccc1	8.9*	.	1.5	92.9	82.7	0.31
c1ccc2c(c1)nc(CN1CCOCC1)n1c3ccccc3nc21	50.3	.	1	117.8	97.0	0.02
CC1(C)C2CCC1(CS(=O)(=O)Nc1ccc(S(=O)(=O)N3CCCCC3)cc1)C(=O)C2 (centres undefined)	.	.	.	.	.	0.69
O=C(NCC1CCCO1)C1CC(c2ccccc2Cl)=NO1 (centres undefined)	99.8	.	1.3	97.3	97.5	-0.58
NS(=O)(=O)c1ccc(CCNC(=O)CSc2ccccc2)cc1	.	.	.	.	.	0.42
SMILES	H69AR inhibit	Jurkat tox 60K	MT1-MMP txn act	HUVEC prolif 384	Lung fibro prol	PTK2B oligo ant
Cc1ccc(S(=O)(=O)Cn2nnnc2C(C(C)C)N2CCN(c3nc4ccccc4s3)CC2)cc1 (centres undefined)	26.7*	.	.	85.3	92.3	-0.26
CCOC(=O)C1CCN(C(=O)c2cc3c(-c4ccc(OC)c(OC)c4)nn(C)c3s2)CC1	78.6	5.2	1.1	79.0	110.7	.
COC(=O)Cn1cnc2c(nnn2-c2cccc(Cl)c2)c1=O	.	7.9	.	.	.	.
NS(=O)(=O)c1ccc(CCNC(=O)NC2(C(F)(F)F)Oc3ccccc3O2)cc1	20.5*	.	1	71.1	80.6	1.19
COc1cc(/C=C2/C(=N)N3C=CSC3=NC2=O)ccc1OCCCOc1cc(C)ccc1C	19.1*	.	1.1	15.2*	70.2	0
C/C(=N\NC(=O)c1nn(C)c(C)c1Br)c1ccc(NC(=O)c2ccccc2F)cc1	.	.	.	.	.	1.07
CCOC(=O)N1CCN(C2=Nc3cccc4cccc2c34)CC1	83.2	-1.8	0.9	90.8	104.1	1.46
COc1ccccc1N1CCN(C(=O)c2ccc(Cl)c(S(=O)(=O)NCc3ccco3)c2)CC1	23.1*	.	0.6	54.8	68.1	0.06
CCCCCC/C(=N/O)c1ccccn1	24.7*	-4.0	1.1	28.4*	61.4	-1.11
COc1ccc(NC(=O)c2cnn3c(C(F)(F)F)cc(-c4ccco4)nc23)cc1OC	88.1	-2.8	1	70.7	102.5	0.15
CN(C)CCCN1c2ccccc2Sc2ccc(Cl)cc21	19.6*	.	1	49.6	43.5*	.
N#Cc1c(NC(=O)COC(=O)C2CC3C=CC2C3)oc(-c2ccccc2)c1-c1ccccc1 (centres undefined)	53.9	.	0.9	106.1	94.4	-1.49
Cn1c(=NC(=O)CCl)sc2ccccc21	1.4*	.	0.1	76.3	2.4*	-0.07
COc1ccccc1N1CCN(C(=O)c2oc3cc(C)cc(C)c3c2C)CC1	23.1*	.	1.2	80.1	91.1	-1.14
COc1ccc(-n2cnnc2SCC(=O)Nc2ccc(N3CCOCC3)cc2)cc1	.	.	.	.	.	0.03
CCOCCCNC(=O)c1cc2c(=O)n3cccc(C)c3nc2n1C	33.6*	7.2	0.6	51.3	55.3	.
O=C(OCC(=O)N1CCN(C(=O)c2ccco2)CC1)c1cc(-c2ccc(Cl)c(Cl)c2Cl)nc2ccccc12	0.9*	.	1	6.3*	103.5	0.03
CCC(Sc1nc2n[nH]c(C)c2c(=N)n1-c1ccc(C)c(Cl)c1)C(=O)N1CCOCC1 (centres undefined)	25.6*	1.1	1	57.8	75.1	-2.54
CCCCn1c(=O)[nH]c2ccccc21	95.7	7.8	1	102.0	102.8	.
CCOC(=O)COc1cccc2c(=O)n(CC(=O)NCc3ccc4c(c3)OCO4)ccc12	26.3*	50.7*	1.2	55.9	63.0	.
O=C(Nc1ccc(Cl)cc1-c1nc2ccccc2s1)c1ccco1	30.1*	.	1.3	41.5	90.0	0.1
COc1ccc(-c2cn[nH]c2N)cc1	87.4	.	.	97.6	94.4	-0.26
Cn1c(SCC(=O)N2CCN(S(=O)(=O)c3ccccc3)CC2)nc2ccccc21	86.6	.	1.1	87.7	99.2	-0.51
CC(Nc1ccc(Cl)cc1)c1cc(Cl)ccc1O (centres undefined)	39.0*	.	1.2	71.5	90.0	-0.73
COc1ccc(C(O)c2nccn2Cc2ccccc2)cc1OC (centres undefined)	83.9	.	1	100.1	97.0	0.41

Source: PubChem BioAssay
